Activity calls are given as the source filed them.
Assays:
Salmonella typhimurium [1] = test: Antimicrobial activity against Salmonella Typhimurium ATCC 14028 assessed as inhibition of planktonic cell growth at 40 uM after 24 hrs by […]; type: functional, organism-based; conditions: Salmonella enterica subsp. enterica serovar Typhimurium
In short: (§1)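 Planktonic growth was followed by Bioscreen growth curves, not by crystal violet. Overnight cultures were diluted 1:200 in TSB 1/20 and received compound serially diluted in DMSO or EtOH, in triplicate, with solvent controls. Plates were shaken at 25 °C for at least 24 h, reading A600 every 15 min.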

Salmonella typhimurium [2] = test: Antimicrobial activity against Salmonella Typhimurium ATCC 14028 assessed as inhibition of planktonic cell growth at IC50 after 24 hrs by […]; type: functional, organism-based; conditions: Salmonella enterica subsp. enterica serovar Typhimurium; in short: as §1
Salmonella typhimurium [3] = test: Antimicrobial activity against Salmonella Typhimurium ATCC 14028 assessed as inhibition of biofilm formation after 24 hrs by spectrophotometry; type: functional, organism-based, Salmonella enterica subsp. enterica serovar Typhimurium; conditions: Salmonella enterica, ATCC 14028, 24 h
In short: (§2)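 Static peg-lid biofilm prevention assay. Twofold serial dilutions in TSB diluted 1/20, 2–3 repeats per compound. Overnight S. Typhimurium ATCC14028 (LB-grown) or P. aeruginosa PA14 (TSB-grown) cultures were diluted 1:100, giving ~10^6 cells/well, then incubated 24 h at 25 °C without shaking. Pegs were PBS-washed, stained 30 min with 0.1% crystal violet, extracted with 30% acetic acid and read at OD570. IC50 was fitted from the concentration gradient.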

Pseudomonas aeruginosa [4] = test: Antimicrobial activity against Pseudomonas aeruginosa PA14 assessed as inhibition of biofilm formation after 24 hrs by spectrophotometry; type: functional, organism-based; conditions: PA14, 24 h; in short: as §2
Pseudomonas aeruginosa [5] = test: Antimicrobial activity against Pseudomonas aeruginosa PA14 assessed as inhibition of planktonic cell growth at IC50 after 24 hrs by […]; type: functional, organism-based; in short: as §1
Pseudomonas aeruginosa [6] = test: Antimicrobial activity against Pseudomonas aeruginosa PA14 assessed as inhibition of planktonic cell growth at 40 uM after 24 hrs by […]; type: functional, organism-based; in short: as §1
Pseudomonas aeruginosa [7] = test: Antimicrobial activity against Pseudomonas aeruginosa PA14 assessed as inhibition of planktonic cell growth at 80 uM after 24 hrs by […]; type: functional, organism-based; in short: as §1
Salmonella typhimurium [8] = test: Antimicrobial activity against Salmonella Typhimurium ATCC 14028 assessed as inhibition of planktonic cell growth at 80 uM after 24 hrs by […]; type: functional, organism-based; conditions: Salmonella enterica subsp. enterica serovar Typhimurium; in short: as §1
Salmonella typhimurium [9] = test: Antimicrobial activity against Salmonella Typhimurium ATCC 14028 assessed as inhibition of planktonic cell growth at 20 uM after 24 hrs by […]; type: functional, organism-based; conditions: Salmonella enterica subsp. enterica serovar Typhimurium; in short: as §1

IC50 (Salmonella typhimurium [3])	IC50 (Pseudomonas aeruginosa [4])	SMILES	growth inhibition (GI) (Salmonella typhimurium [1])	growth inhibition (GI) (Salmonella typhimurium [2])	growth inhibition (GI) (Pseudomonas aeruginosa [5])	growth inhibition (GI) (Pseudomonas aeruginosa [6])	growth inhibition (GI) (Pseudomonas aeruginosa [7])	growth inhibition (GI) (Salmonella typhimurium [8])	growth inhibition (GI) (Salmonella typhimurium [9])
25.3 µM	31.8 µM	CCCCNc1ncc(-c2ccccc2)[nH]1	inactive	inactive					
36.7 µM		O[C@@]1(c2ccc(I)cc2)C[n+]2cccnc2N1Cc1ccccc1	inactive	inactive					
4.4 µM	13.5 µM	Clc1ccc(-c2cnc(NC3CCCC3)[nH]2)cc1	inactive	inactive	inactive	inactive			
19.1 µM	3.7 µM	COc1cccc(CNc2ncc(-c3ccc([N+](=O)[O-])cc3)[nH]2)c1	inactive	inactive	inactive	inactive			
6.6 µM	12.1 µM	CCCCCCCCN1c2nccc[n+]2C[C@@]1(O)c1ccc([N+](=O)[O-])cc1		Active	Active				
5.7 µM	7.9 µM	Clc1ccc(-c2cnc(NC3CCCC3)[nH]2)cc1Cl		inactive	inactive	inactive			inactive
52.6 µM	46.3 µM	CCCCNc1ncc(-c2ccc(OC)cc2)[nH]1		inactive	inactive		inactive	inactive	
30.7 µM	26.3 µM	Clc1ccc(-c2cnc(NCc3ccccc3)[nH]2)cc1	inactive	inactive	inactive	inactive			
58.4 µM	48.6 µM	O[C@@]1(c2ccccc2)C[n+]2cccnc2N1C1CCCCCCC1		Active	Active		Active	Active	
84.2 µM	191 µM	O[C@@]1(c2ccccc2)C[n+]2cccnc2N1C1CCCCCC1		inactive	inactive				
8 µM		CC(C)CN1c2nccc[n+]2C[C@@]1(O)c1ccc(Cl)c(Cl)c1	Active	inactive					
29.7 µM	24.9 µM	CCCCN1c2nccc[n+]2C[C@@]1(O)c1ccc(Cl)cc1	inactive	inactive	inactive	inactive			
8.3 µM	26.8 µM	CCCCCCCCCN1c2nccc[n+]2C[C@@]1(O)c1ccccc1		Active	Active				
9.8 µM	14.4 µM	CCCCCCCCN1c2nccc[n+]2C[C@@]1(O)c1ccccc1		Active	Active				
630 µM	4.4 µM	O=[N+]([O-])c1cccc(-c2cnc(NC3CCCCC3)[nH]2)c1			inactive	inactive			
11.8 µM	20.2 µM	O=[N+]([O-])c1ccc(-c2cnc(NC3CCCC3)[nH]2)cc1		inactive	inactive				inactive

Second part, the molecule before the results:

SMILES	IC50 (Salmonella typhimurium [3])	IC50 (Pseudomonas aeruginosa [4])	growth inhibition (GI) (Salmonella typhimurium [1])	growth inhibition (GI) (Salmonella typhimurium [2])	growth inhibition (GI) (Pseudomonas aeruginosa [5])	growth inhibition (GI) (Pseudomonas aeruginosa [6])	growth inhibition (GI) (Pseudomonas aeruginosa [7])	growth inhibition (GI) (Salmonella typhimurium [8])	growth inhibition (GI) (Salmonella typhimurium [9])
O[C@@]1(c2ccc(Cl)cc2)C[n+]2cccnc2N1C1CCCC1	41.8 µM	41.9 µM		Active	Active		Active	Active	
CCCNc1ncc(-c2ccc(Cl)c(Cl)c2)[nH]1	10.9 µM	27.7 µM		inactive					inactive
COc1ccc(-c2cnc(NC3CCCCC3)[nH]2)cc1	378 µM	54.8 µM			inactive		inactive		
O[C@@]1(c2ccc(Cl)cc2)C[n+]2cccnc2N1C1CCCCC1	33 µM	16.4 µM		Active	inactive		Active	Active	
CCCCCCCCCCN1c2nccc[n+]2C[C@@]1(O)c1ccc(Cl)cc1	51.3 µM	83.3 µM		Active	Active				
CCCCCCN1c2nccc[n+]2C[C@@]1(O)c1ccc([N+](=O)[O-])cc1	54.7 µM	12.4 µM		Active	Active				
CC(C)CNc1ncc(-c2ccc([N+](=O)[O-])cc2)[nH]1	3.8 µM	22.9 µM	inactive	inactive	inactive				
CCCCCCCCNc1ncc(-c2cccc(Br)c2)[nH]1	44.6 µM	> 800 µM		inactive				inactive	
CCCCCN1c2nccc[n+]2C[C@@]1(O)c1ccc(Br)cc1	1.7 µM	4.2 µM	inactive	inactive	inactive	inactive			
O=[N+]([O-])c1ccc(-c2cnc(NC3CCCCC3)[nH]2)cc1	36.7 µM	25 µM	inactive	inactive					
CCCCCN1c2nccc[n+]2C[C@@]1(O)c1ccc(Cl)cc1	32.6 µM	164 µM	inactive	inactive	Active				
CCCCCCCCNc1ncc(-c2ccc([N+](=O)[O-])cc2)[nH]1	10.9 µM	25 µM		inactive				inactive	
CCCCCCCCCCN1c2nccc[n+]2C[C@@]1(O)c1ccc([N+](=O)[O-])cc1	9.9 µM	22.3 µM		Active	Active				
O[C@@]1(c2ccccc2)C[n+]2cccnc2N1C1CCCCC1	139 µM	22.4 µM		Active	inactive		Active		
CC(C)CN1c2nccc[n+]2C[C@@]1(O)c1ccc(Br)cc1	5.2 µM	6.3 µM	Active	inactive	inactive	inactive			
c1ccc(-c2cnc(NC3CCCC3)[nH]2)cc1	52.9 µM	33.8 µM		inactive	inactive	inactive		inactive	
O[C@@]1(c2ccc(Cl)cc2)C[n+]2cccnc2N1C1CCCCCCCCCCC1	5.6 µM	6.8 µM		Active	Active				
CNc1ncc(-c2ccc([N+](=O)[O-])cc2)[nH]1	170 µM	56.1 µM			inactive		inactive		
CCCCNc1ncc(-c2ccc(F)cc2)[nH]1	15.5 µM	10.8 µM		inactive	inactive	inactive		inactive	
CNc1ncc(-c2ccc(F)cc2)[nH]1	102 µM	25.2 µM			inactive	inactive			
CCCCCCCCN1c2nccc[n+]2C[C@@]1(O)c1ccc(Cl)cc1	7 µM	15.7 µM		Active	Active				
O[C@@]1(c2ccc(F)cc2)C[n+]2cccnc2N1Cc1ccc2c(c1)OCO2	17.2 µM		inactive	inactive					
CC(C)CN1c2nccc[n+]2C[C@@]1(O)c1ccc(Cl)cc1	31.4 µM	83.4 µM	inactive	inactive					
O[C@@]1(c2ccc(Cl)cc2)C[n+]2cccnc2N1C1CCCCCC1	27.9 µM	76.2 µM		Active	Active		Active		
CCCCCCCCCCN1c2nccc[n+]2C[C@@]1(O)c1ccccc1	15 µM	29.9 µM		Active	Active				
O=[N+]([O-])c1ccc([C@]2(O)C[n+]3cccnc3N2C2CCCCCCCCCCC2)cc1	< 6.3 µM	5.4 µM		Active	Active				

— ChEMBL document CHEMBL1811868, “Structure-activity relationship of 2-hydroxy-2-aryl-2,3-dihydro-imidazo[1,2-a]pyrimidinium salts and 2N-substituted 4(5)-aryl-2-amino-1H-imidazoles as inhibitors of biofilm formation by Salmonella Typhimurium and Pseudomonas aeruginosa” (Bioorg Med Chem, 2011)
